According to ChEMBL document CHEMBL4316604, “Discovery of Isaindigotone Derivatives as Novel Bloom's Syndrome Protein (BLM) Helicase Inhibitors That Disrupt the BLM/DNA Interactions and Regulate the Homologous Recombination Repair” (J Med Chem, 2019):
Active and inactive are the calls of the source. The calls are words filed in the database; no cut-off is given here.

Key:
[1] = molecular target: T1, RecQ-like DNA helicase BLM (Homo sapiens, UniProt P54132); experiment: Inhibition of BLM in human HCT116 cells assessed as increase in gamma-H2AX expression at half IC50 concentration after 24 hrs by Western blot analysis
T1 sequence (P54132 whole entry): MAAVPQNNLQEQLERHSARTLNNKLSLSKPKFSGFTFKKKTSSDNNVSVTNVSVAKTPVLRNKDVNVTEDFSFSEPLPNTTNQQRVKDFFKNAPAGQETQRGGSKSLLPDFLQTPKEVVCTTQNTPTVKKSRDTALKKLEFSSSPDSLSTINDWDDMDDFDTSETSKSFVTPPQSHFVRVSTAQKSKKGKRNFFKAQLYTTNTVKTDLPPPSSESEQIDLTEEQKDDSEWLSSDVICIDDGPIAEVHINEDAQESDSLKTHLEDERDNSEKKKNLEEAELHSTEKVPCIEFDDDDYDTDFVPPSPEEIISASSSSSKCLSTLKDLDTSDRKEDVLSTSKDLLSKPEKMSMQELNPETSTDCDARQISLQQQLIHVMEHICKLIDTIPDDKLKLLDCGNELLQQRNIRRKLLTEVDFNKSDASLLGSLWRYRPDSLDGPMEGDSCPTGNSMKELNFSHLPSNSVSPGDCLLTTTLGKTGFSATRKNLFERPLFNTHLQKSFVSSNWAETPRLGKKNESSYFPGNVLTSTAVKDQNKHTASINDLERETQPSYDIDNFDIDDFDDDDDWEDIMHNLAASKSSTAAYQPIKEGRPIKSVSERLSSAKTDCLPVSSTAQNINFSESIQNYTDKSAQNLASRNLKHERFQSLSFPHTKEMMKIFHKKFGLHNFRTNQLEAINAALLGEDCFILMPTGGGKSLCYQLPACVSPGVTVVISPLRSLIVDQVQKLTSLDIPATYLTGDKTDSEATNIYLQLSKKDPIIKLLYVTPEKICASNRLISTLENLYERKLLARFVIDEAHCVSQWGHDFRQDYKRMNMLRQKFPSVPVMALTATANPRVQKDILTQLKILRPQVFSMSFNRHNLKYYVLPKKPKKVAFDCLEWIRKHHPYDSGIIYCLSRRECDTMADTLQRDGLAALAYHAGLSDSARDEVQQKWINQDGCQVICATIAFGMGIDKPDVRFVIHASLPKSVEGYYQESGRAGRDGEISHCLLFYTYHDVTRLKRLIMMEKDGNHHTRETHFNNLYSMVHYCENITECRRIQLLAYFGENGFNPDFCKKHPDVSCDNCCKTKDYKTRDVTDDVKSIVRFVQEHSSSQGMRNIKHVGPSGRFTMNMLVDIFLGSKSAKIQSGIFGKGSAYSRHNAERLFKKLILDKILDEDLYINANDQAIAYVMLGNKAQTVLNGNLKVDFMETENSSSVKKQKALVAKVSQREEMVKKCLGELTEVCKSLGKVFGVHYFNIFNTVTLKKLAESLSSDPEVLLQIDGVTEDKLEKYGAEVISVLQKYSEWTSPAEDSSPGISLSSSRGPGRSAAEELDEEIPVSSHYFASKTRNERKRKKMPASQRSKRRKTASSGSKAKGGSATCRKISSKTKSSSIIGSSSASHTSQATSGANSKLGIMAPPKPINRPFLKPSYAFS

[2] = molecular target: T1, RecQ-like DNA helicase BLM; experiment: Inhibition of BLM in human HCT116 cells assessed as induction of HRR up-regulation at 1 uM after 24 hrs by GFP-based flow cytometry relative to untreated control; assay type: cell-based
Procedure, shortened: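 HCT116 cells (2×10^5) co-transfected with DR-GFP HRR reporter and I-SceI plasmid; 24 h later treated with 0–2 μM ligand (reference 0–50 μM); BLM siRNA knockdown where stated. GFP-positive cells counted by flow cytometry and normalised to untreated; triplicate, mean ± SD.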

[3] = system: RecQ-like DNA helicase BLM (Homo sapiens), P54132 [Y995A]; experiment: Inhibition of His-tagged BLM Y995A mutant (unknown origin) binding to DNA assessed as effect on unbound DNA
Sequence of RecQ-like DNA helicase BLM (Homo sapiens), P54132 [Y995A] (P54132 whole entry Y995A, the tested form may be a part): as the sequence (P54132 whole entry) above, with Y995A counted along it
Procedure, shortened: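 Truncated His-tagged BLM (residues 642-1296) mutant expressed in E. coli BL21(DE3). ELISA with 5′-biotin forked DNA (50 nM) immobilized on streptavidin plates at 4 °C overnight. BLM at 100 nM final was premixed with half-diluted compound (≤1% DMSO) on ice for 1 h, then added at 37 °C for 1 h. Bound BLM was detected with anti-BLM/HRP-TMB at A450; curves were Hill-fitted.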

[4] = molecular target: T1, RecQ-like DNA helicase BLM; experiment: Inhibition of BLM recruitment to DSB sites on HRR in human HCT116 cells at 0.5 to 1 uM after 48 hrs by ChIP assay; assay type: cell-based
Procedure, shortened: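 HCT116 cells co-transfected with HRR(−) reporter DSB model (or chromosomal I-SceI DSBs) and I-SceI; after 24 h given 0–2 μM ligand for 24 h. Crosslinked in 1% formaldehyde, chromatin digested by micrococcal nuclease to 0.2–0.5 kb, IP with anti-BLM or anti-RAD51 (IgG control). qPCR at DSB sites, normalised to untreated; triplicate.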

HCT-116 [5] = experiment: Induction of apoptosis in human HCT116 cells assessed as increase in cleaved caspase 3 expression at 2 uM after 48 hrs by Western blot analysis; assay type: functional, cell-based
Procedure, shortened: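 HCT116 cells treated with ligand (DNA-damage proteins 24 h, apoptosis proteins 48 h), lysed in RIPA at 4 °C. 40 μg protein per lane resolved by SDS-PAGE, blotted to PVDF, probed with damage and apoptosis antibody panels; β-actin loading control; chemiluminescent detection.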

[6] = molecular target: T1, RecQ-like DNA helicase BLM; experiment: Inhibition of His-tagged BLM (unknown origin) expressed in Escherichia coli BL21 (DE3) assessed as reduction in BLM helicase unwinding activity at 1 uM using 5'-biotin labeled forked-DNA as substrate after 1 hr by PAGE analysis
Procedure, shortened: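 BLM642-1296 (His-tagged, E. coli BL21(DE3)) preincubated with ligand (1.0, 10, 50 μM; ≤1% DMSO) for 1 h at 4 °C. Reaction: 8 nM annealed 5′-biotin duplex forked DNA, 32 nM BLM, 2 mM ATP, 0.1% BSA, 1 h.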

HCT-116 [7] = experiment: Induction of apoptosis in human HCT116 cells assessed as up-regulation of ATR phosphorylation up to 2 uM after 24 hrs by Western blot analysis
[8] = system: RecQ-like DNA helicase BLM (Homo sapiens), P54132 [M1111A]; experiment: Inhibition of His-tagged BLM M1111A mutant (unknown origin) binding to DNA assessed as effect on unbound DNA
Sequence of RecQ-like DNA helicase BLM (Homo sapiens), P54132 [M1111A] (P54132 whole entry M1111A): as the sequence (P54132 whole entry) above, with M1111A counted along it
Procedure, shortened: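 Biotinylated forked DNA (50 nM) immobilised on streptavidin plates overnight at 4 °C. BLM or mutant (100 nM final) premixed with serially halved ligand in 3% BSA blocking buffer, ≤1% DMSO, 1 h on ice. Applied to the blocked plate for 1 h at 37 °C. Bound BLM detected with anti-BLM and HRP secondary, TMB, A450; Hill fit.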

inhibition [1]: Active
fold change (FC) [2]: < 3
inhibition [3]: inactive
inhibition [4]: Active
inhibition [6]: Active
inhibition [8]: inactive
Compound: CCN(CC)CCCNc1cc2nc3n(c(=O)c2cc1F)CC/C3=C\c1ccc(C(C)C)cc1
Activity (HCT-116 [5]): Active
Activity (HCT-116 [7]): Active
